Legend:
[1] = target: Protein kinase C (PKC); experiment: Agonist activity at Protein kinase C in human U1 cells infected with HIV-1 NL4-3 assessed as induction of HIV-1 p24 production after 72 hrs by ELISA; format: cell-based
How it was run: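 Latency model: U1 cells (2 × 10^5 cells/mL) incubated with a range of compound concentrations at 37 °C for 72 h. p24 in the supernatant measured by ELISA. EC50 is the concentration giving 50% of maximal p24 induction, from nonlinear regression.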

[2] = system: MT4; experiment: Cytotoxicity against human MT4 cells measured after 3 days by CytoTox-Glo assay; format: cell-based; conditions: mt4, 72 h
How it was run: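 MT4 cells cultured with a range of compound concentrations for 3 days. Viability by CytoTox-Glo, run per the manufacturer's protocol. CC50 is the concentration causing a 50% drop in viability.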

[3] = Agonist activity at Protein kinase C in human MT4 cells infected with HIV-1 NL4-3 assessed as inhibition of viral replication measured on day 3 post-infection by Nano-Glo luciferase assay
[4] = Half-life in Sprague-Dawley rat plasma at 0.05 mM measured up to 24 hrs by LCMS analysis; format: ADME, cell-free; conditions: 50 µM
How it was run: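 Sprague Dawley rat plasma (sodium heparin) prewarmed 10 min at 37 °C. Compound added from 5 mM DMSO stock to a final 0.05 mM. Samples taken at 0, 0.5, 1, 2, 4, 6, 10 and 24 h, deproteinized with 2 volumes MeOH, centrifuged and filtered. Analysis by LCMS (C18, isocratic, ESI). Mean of three independent experiments.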

Row | Compound | EC50 [1] [nM] | CC50 [2] [nM] | IC50 [3] [nM] | t1/2 [4] [h]
1 | C=C(C)[C@]12C[C@@H](COC(=O)c3ccccc3)[C@@]34OC5(O[C@@H]1[C@@H]3[C@@H]1O[C@]1(CO)C(=O)[C@@]1(O)[C@H]4[C@H]([C@H](C)[C@@H]1OC(=O)c1ccccc1)[C@H](C)CCCCCC[C@H]5O)O2 | > 3.9 | > 1 | > 1 | 
2 | C=C(C)[C@]12C[C@@H](COC(=O)c3ccccc3)[C@@]34OC5(O[C@@H]1[C@@H]3[C@@H]1O[C@]1(CO)[C@@H](O)[C@@]1(O)[C@H]4[C@H]([C@H](C)[C@@H]1OC(=O)c1ccccc1)[C@H](C)CCCCCC[C@H]5OC(C)=O)O2 |  | > 1 | 0.09 | 
3 | C=C(C)[C@]12C[C@@H](COC(=O)c3ccccc3)[C@@]34OC5(O[C@@H]1[C@@H]3[C@@H]1O[C@]1(CO)[C@@H](O)[C@@]1(O)[C@H]4[C@H]([C@H](C)[C@@H]1OC(=O)c1ccc(OC)cc1)[C@H](C)CCCCCC[C@H]5O)O2 |  | > 1 | 0.17 | 
4 | C=C(C)[C@]12C[C@@H](COC(=O)c3ccccc3)[C@@]34OC5(O[C@@H]1[C@@H]3[C@@H]1O[C@]1(CO)[C@@H](O)[C@@]1(O)[C@H]4[C@H]([C@H](C)[C@@H]1OC(=O)c1ccccc1)[C@H](C)CCCCCC[C@H]5OC(=O)c1ccc3ccccc3c1)O2 |  | > 1 | > 1 | 
5 | C=C(C)[C@]12C[C@@H](COC(=O)c3ccccc3)[C@@]34OC5(O[C@@H]1[C@@H]3[C@@H]1O[C@]1(CO)[C@@H](OC(C)=O)[C@@]1(O)[C@H]4[C@H]([C@H](C)[C@@H]1OC(=O)c1ccccc1)[C@H](C)CCCCCC[C@H]5O)O2 |  | > 1 | > 1 | 
6 | C=C(C)[C@]12C[C@@H](COC(=O)c3ccccc3)[C@@]34OC5(O[C@@H]1[C@@H]3[C@@H]1O[C@]1(COC(=O)[C@@]13CC[C@@](C)(C(=O)O1)C3(C)C)[C@@H](O)[C@@]1(O)[C@H]4[C@H]([C@H](C)[C@@H]1OC(=O)c1ccccc1)[C@H](C)CCCCCC[C@H]5O)O2 |  | > 1 | > 1 | 
7 | C=C(C)[C@]12C[C@@H](COC(=O)c3ccccc3)[C@@]34OC5(O[C@@H]1[C@@H]3[C@@H]1O[C@]1(CO)[C@@H](O)[C@@]1(O)[C@H]4[C@H]([C@H](C)[C@@H]1OC(=O)c1ccccc1)[C@H](C)CCCCCC[C@H]5OC(=O)/C=C/c1ccccc1)O2 |  | > 1 | > 1 | 
8 | C=C(C)[C@]12C[C@@H](COC(=O)c3ccccc3)[C@@]34OC5(O[C@@H]1[C@@H]3[C@@H]1O[C@]1(CO)[C@@H](O)[C@@]1(O)[C@H]4[C@H]([C@H](C)[C@@H]1OC(=O)c1ccccc1)[C@H](C)CCCCCC[C@H]5OC(=O)c1ccc([N+](=O)[O-])cc1)O2 |  | > 1 | > 1 | 
9 | C=C(C)[C@]12C[C@@H](COC(=O)c3ccccc3)[C@@]34OC5(O[C@@H]1[C@@H]3[C@@H]1O[C@]1(CO)[C@@H](O)[C@@]1(O)[C@H]4[C@H]([C@H](C)[C@@H]1OC(=O)/C=C/c1ccccc1)[C@H](C)CCCCCC[C@H]5O)O2 |  | > 1 | > 1 | 
10 | C=C(C)[C@]12C[C@@H](COC(=O)c3ccccc3)[C@@]34OC5(O[C@@H]1[C@@H]3[C@@H]1O[C@]1(COC(=O)/C=C/c1ccc(OC)cc1)[C@@H](O)[C@@]1(O)[C@H]4[C@H]([C@H](C)[C@@H]1OC(=O)c1ccccc1)[C@H](C)CCCCCC[C@H]5O)O2 |  | > 1 | > 1 | 
11 | CC(C)[C@]12C[C@@H](COC(=O)c3ccccc3)[C@@]34OC5(O[C@@H]1[C@@H]3[C@@H]1O[C@]1(CO)[C@@H](O)[C@@]1(O)[C@H]4[C@H]([C@H](C)[C@@H]1OC(=O)c1ccccc1)[C@H](C)CCCCCC[C@H]5O)O2 |  | > 1 | 0.18 | 
12 | C=C(C)[C@]12C[C@@H](COC(=O)c3ccccc3)[C@@]34OC5(O[C@@H]1[C@@H]3[C@@H]1O[C@]1(CO)[C@@H](O)[C@@]1(O)[C@H]4[C@H]([C@H](C)[C@@H]1OC(=O)c1ccccc1)[C@H](C)CCCCCC[C@H]5OC(=O)c1ccccc1)O2 |  | > 1 | > 1 | 
13 | C=C(C)[C@]12C[C@@H](CO)[C@@]34OC5(O[C@@H]1[C@@H]3[C@@H]1O[C@]1(CO)[C@@H](O)[C@@]1(O)[C@H]4[C@H]([C@H](C)[C@@H]1O)[C@H](C)CCCCCC[C@H]5O)O2 |  | > 1 | > 1 | 
14 | C=C(C)[C@]12C[C@@H](COC(=O)c3ccccc3)[C@@]34OC5(O[C@@H]1[C@@H]3[C@@H]1O[C@]1(COC(=O)c1ccccc1)[C@@H](O)[C@@]1(O)[C@H]4[C@H]([C@H](C)[C@@H]1OC(=O)c1ccccc1)[C@H](C)CCCCCC[C@H]5O)O2 |  | > 1 | > 1 | 
15 | C=C(C)[C@]12C[C@@H](COC(=O)c3ccccc3)[C@@]34OC5(O[C@@H]1[C@@H]3[C@@H]1O[C@]1(COC(=O)c1ccccc1)[C@@H](O)[C@@]1(O)[C@H]4[C@H]([C@H](C)[C@@H]1OC(=O)c1ccccc1)[C@H](C)CCCCCC[C@H]5OC(=O)c1ccccc1)O2 |  | > 1 | > 1 | 
16 | C=C(C)[C@]12C[C@@H](COC(=O)c3ccccc3)[C@@]34OC5(O[C@@H]1[C@@H]3[C@@H]1O[C@]1(CO)[C@@H](O)[C@@]1(O)[C@H]4[C@H]([C@H](C)[C@@H]1OC(=O)c1ccc3ccccc3c1)[C@H](C)CCCCCC[C@H]5O)O2 |  | > 1 | 0.15 | 26.17
17 | C=C(C)[C@]12C[C@@H](COC(=O)c3ccccc3)[C@@]34OC5(O[C@@H]1[C@@H]3[C@@H]1O[C@]1(COC(=O)CC(C)(C)C(=O)O)[C@@H](O)[C@@]1(O)[C@H]4[C@H]([C@H](C)[C@@H]1OC(=O)c1ccccc1)[C@H](C)CCCCCC[C@H]5O)O2 |  | > 1 | > 1 | 
18 | C=C(C)[C@]12C[C@@H](COC(=O)c3ccccc3)[C@@]34OC5(O[C@@H]1[C@@H]3[C@@H]1O[C@]1(CO)[C@@H](O)[C@@]1(O)[C@H]4[C@H]([C@H](C)[C@@H]1O)[C@H](C)CCCCCC[C@H]5O)O2 |  | > 1 | > 1 | 
19 | C=C(C)[C@]12C[C@@H](COC(=O)c3ccccc3)[C@@]34OC5(O[C@@H]1[C@@H]3[C@@H]1O[C@]1(CO)[C@@H](OC(=O)c1ccccc1)[C@@]1(O)[C@H]4[C@H]([C@H](C)[C@@H]1OC(=O)c1ccccc1)[C@H](C)CCCCCC[C@H]5O)O2 |  | > 1 | > 1 | 
20 | C=C(C)[C@]12C[C@@H](COC(=O)c3ccccc3)[C@@]34OC5(O[C@@H]1[C@@H]3[C@@H]1O[C@]1(COC(C)=O)[C@@H](O)[C@@]1(O)[C@H]4[C@H]([C@H](C)[C@@H]1OC(=O)c1ccccc1)[C@H](C)CCCCCC[C@H]5O)O2 |  | > 1 | > 1 | 
21 | C=C(C)[C@]12C[C@@H](COC(=O)c3ccccc3)[C@@]34OC5(O[C@@H]1[C@@H]3[C@@H]1O[C@]1(CO)[C@@H](O)[C@@]1(O)[C@H]4[C@H]([C@H](C)[C@@H]1OC(=O)c1ccccc1)[C@H](C)CCCCCC[C@H]5OC(=O)/C(C)=C/C)O2 |  | > 1 | > 1 | 
22 | C=C(C)[C@]12C[C@@H](COC(=O)c3ccccc3)[C@@]34OC5(O[C@@H]1[C@@H]3[C@@H]1O[C@]1(COC(=O)C(C)(C)CC(=O)O)[C@@H](O)[C@@]1(O)[C@H]4[C@H]([C@H](C)[C@@H]1OC(=O)c1ccccc1)[C@H](C)CCCCCC[C@H]5O)O2 |  | > 1 | > 1 | 
23 | C=C(C)[C@]12C[C@@H](COC(=O)c3ccccc3)[C@@]34OC5(O[C@@H]1[C@@H]3[C@@H]1O[C@]1(COC(=O)C1(C)COC(C)(C)OC1)[C@@H](O)[C@@]1(O)[C@H]4[C@H]([C@H](C)[C@@H]1OC(=O)c1ccccc1)[C@H](C)CCCCCC[C@H]5O)O2 |  | > 1 | > 1 | 
24 | C=C(C)[C@]12C[C@@H](COC(=O)c3ccccc3)[C@@]34OC5(O[C@@H]1[C@@H]3[C@@H]1O[C@]1(COC(C)=O)[C@@H](OC(C)=O)[C@@]1(O)[C@H]4[C@H]([C@H](C)[C@@H]1OC(=O)c1ccccc1)[C@H](C)CCCCCC[C@H]5OC(C)=O)O2 |  | > 1 | > 1 | 
25 | C=C(C)[C@]12C[C@@H](COC(=O)c3ccccc3)[C@@]34OC5(O[C@@H]1[C@@H]3[C@@H]1O[C@]1(COC(=O)CCC(=O)O)[C@@H](O)[C@@]1(O)[C@H]4[C@H]([C@H](C)[C@@H]1OC(=O)c1ccccc1)[C@H](C)CCCCCC[C@H]5O)O2 |  | > 1 | > 1 | 
26 | C=C(C)[C@]12C[C@@H](COC(=O)c3ccccc3)[C@@]34OC5(O[C@@H]1[C@@H]3[C@@H]1O[C@]1(CO)[C@@H](O)[C@@]1(O)[C@H]4[C@H]([C@H](C)[C@@H]1OC(=O)c1ccccc1)[C@H](C)CCCCCC[C@H]5OC(=O)c1ccc(OC)cc1)O2 |  | > 1 | > 1 | 
27 | C=C(C)[C@]12C[C@@H](COC(=O)c3ccccc3)[C@@]34OC5(O[C@@H]1[C@@H]3[C@@H]1O[C@]1(CO)[C@@H](O)[C@@]1(O)[C@H]4[C@H]([C@H](C)[C@@H]1OC(=O)c1ccc([N+](=O)[O-])cc1)[C@H](C)CCCCCC[C@H]5O)O2 |  | > 1 | 0.22 | 

From ChEMBL document CHEMBL4373700, “Synthesis and Structure-Activity Relationship Correlations of Gnidimacrin Derivatives as Potent HIV-1 Inhibitors and HIV Latency Reversing Agents” (J Med Chem, 2019)
